Measured values reported in ChEMBL document CHEMBL1144854, “Synthesis and biological evaluation of novel 6-substituted 5-alkyl-2-(arylcarbonylmethylthio)pyrimidin-4(3H)-ones as potent non-nucleoside HIV-1 reverse transcriptase inhibitors” (Bioorg Med Chem, 2008).
Calls of active or inactive are those of the source. No cut-off for these calls is given here.

How the values were obtained:
[1] = system: Human immunodeficiency virus 1; test: Antiviral activity against HIV1 RES056 infected in MT4 cells by MTT; type: functional, organism-based; conditions: Human immunodeficiency virus 1, RES056, MT4
Method in brief: (§1)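 MT-4 cells at 1 × 10^5 cells/mL were infected at MOI 0.02 with virus stocks pre-titrated in MT-4 cells (CCID50) and immediately plated onto serial compound dilutions. Compound stocks were 50 mM in DMSO. Viable cells were counted by MTT after 4 days at 37 °C. EC50 is the concentration giving 50% protection from viral cytopathicity, as the mean of ≥2 separate experiments.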

[2] = system: Human immunodeficiency virus 2; test: Antiviral activity against HIV2 ROD infected in MT4 cells by MTT; type: functional, organism-based; conditions: Human immunodeficiency virus 2, ROD; method in brief: as §1
[3] = Selectivity index, ratio of CC50 for human MT4 cells to EC50 for HIV1 3B; type: functional
[4] = system: Human immunodeficiency virus 1; test: Antiviral activity against HIV1 3B infected in MT4 cells by MTT; type: functional, organism-based; conditions: Human immunodeficiency virus 1, 3B; method in brief: as §1
[5] = Cytotoxicity against human MT4 cells; type: cell-based
Method in brief: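 Uninfected MT-4 cells were run in parallel with the antiviral plates: serial compound concentrations from 50 mM DMSO stocks, 4 days at 37 °C, viability by MTT. CC50 is the concentration cutting viability by 50%, as the mean of ≥2 separate experiments.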

[6] = system: MT4; test: Selectivity index, ratio of CC50 for human MT4 cells to EC50 for HIV1 RES056
[7] = as above

Row | SMILES | EC50 [1] [µM] | EC50 [2] [µM] | Ratio CC50/EC50 [3] | EC50 [4] [µM] | CC50 [5] [µM] | Activity [6] | Ratio CC50/EC50 [7]
1 | COc1ccc(C(=O)CSc2nc(Cc3cc(C)cc(C)c3)c(C)c(=O)[nH]2)cc1 | > 308 | 60.6 | >5704 | 0.054 | > 308 | inactive | 
2 | CCc1c(Cc2ccccc2Br)nc(SCC(=O)c2ccc(OC)cc2)[nH]c1=O |  | > 187 | 4675 | 0.04 | 187 |  | 
3 | COc1ccc(C(=O)CSc2nc(Cc3c(Cl)cccc3Cl)c(C)c(=O)[nH]2)cc1 |  | > 278 | >6318 | 0.044 | > 278 |  | 
4 | COc1ccc(C(=O)CSc2nc(Cc3cccc(Br)c3)c(C)c(=O)[nH]2)cc1 |  | 203 | >=220 | 0.89 | ≥ 196 |  | 
5 | CCc1c(C(c2ccccc2)c2ccccc2)nc(SCC(=O)c2ccc(OC)cc2)[nH]c1=O |  | > 266 | >76 | 3.49 | > 266 |  | 
6 | CCc1c(Cc2ccc(Br)cc2)nc(SCC(=O)c2ccc(OC)cc2)[nH]c1=O |  | > 264 | >33 | 7.94 | > 264 |  | 
7 | COc1ccc(C(=O)CSc2nc(Cc3cccc(O)c3)c(C)c(=O)[nH]2)cc1 |  | > 59 | 16 | 4.44 | 70 |  | 
8 | O=C1Nc2ccc(Cl)cc2C(C#CC2CC2)(C(F)(F)F)O1 (single isomer, unassigned) [EFAVIRENZ] |  |  |  |  | > 6.34 |  | 
9 | CCc1c(Cc2cc(C)cc(C)c2)nc(SCC(=O)c2ccc(OC)cc2)[nH]c1=O | > 239 | 52.8 | >=13278 | 0.018 | ≥ 239 |  | 
10 | Cc1c(Cc2cccc3ccccc23)nc(SCC(=O)c2ccccc2)[nH]c1=O |  | ≥ 42.2 | >=1386 | 0.22 | ≥ 305 |  | 
11 | COc1ccc(C(=O)CSc2nc(C(c3ccccc3)c3ccccc3)c(C)c(=O)[nH]2)cc1 |  | > 274 | >199 | 1.38 | > 274 |  | 
12 | COc1ccc(C(=O)CSc2nc(Cc3ccccc3Br)c(C)c(=O)[nH]2)cc1 |  | > 272 | >432 | 0.63 | > 272 |  | 
13 | CCc1c(Cc2cccc(Br)c2)nc(SCC(=O)c2ccc(OC)cc2)[nH]c1=O |  | > 142 | 887 | 0.16 | 142 |  | 
14 | CCc1c(Cc2cc(C)cc(C)c2)nc(SCC(=O)c2ccccc2)[nH]c1=O | 19.8 | 154 | >31800 | 0.01 | > 318 |  | >16
15 | CCc1c(Cc2cc(C(F)(F)F)cc(C(F)(F)F)c2)nc(SCC(=O)c2ccc(OC)cc2)[nH]c1=O |  | > 236 | >299 | 0.79 | > 236 |  | 
16 | Cc1cn([C@H]2C[C@H](N=[N+]=[N-])[C@@H](CO)O2)c(=O)[nH]c1=O [ZIDOVUDINE] | 0.006 |  | >17990 | 0.005 | > 93.5 |  | >15592
17 | COc1ccc(C(=O)CSc2nc(Cc3cc(C(F)(F)F)cc(C(F)(F)F)c3)c(C)c(=O)[nH]2)cc1 |  | > 242 | >5 | 46.1 | > 242 |  | 
18 | CCc1c(Cc2ccc(-c3ccccc3)cc2)nc(SCC(=O)c2ccc(OC)cc2)[nH]c1=O |  | > 266 |  | > 266 | > 266 |  | 
19 | CC(C)Nc1cccnc1N1CCN(C(=O)c2cc3cc(NS(C)(=O)=O)ccc3[nH]2)CC1 [DELAVIRDINE] | > 3.62 |  | >50 | 0.072 | > 3.62 |  | 
20 | COc1ccc(C(=O)CSc2nc(Cc3ccc(Br)cc3)c(C)c(=O)[nH]2)cc1 |  | ≥ 226 | >30 | 8.97 | > 272 |  | 
